Experimental data from ChEMBL document CHEMBL2062417, “Biotinylated quercetin as an intrinsic photoaffinity proteomics probe for the identification of quercetin target proteins” (Bioorg Med Chem, 2011).
Active and inactive are the calls of the source. The calls are words filed in the database; no cut-off is given here.

Key:
[1] = target: Calcium/calmodulin-dependent protein kinase type II subunit beta (Homo sapiens, UniProt Q13554); experiment: Inhibition of CAMK2 using autocamtide-2 as substrate after 30 mins by PKLight assay
Sequence of Calcium/calmodulin-dependent protein kinase type II subunit beta (Q13554 whole entry): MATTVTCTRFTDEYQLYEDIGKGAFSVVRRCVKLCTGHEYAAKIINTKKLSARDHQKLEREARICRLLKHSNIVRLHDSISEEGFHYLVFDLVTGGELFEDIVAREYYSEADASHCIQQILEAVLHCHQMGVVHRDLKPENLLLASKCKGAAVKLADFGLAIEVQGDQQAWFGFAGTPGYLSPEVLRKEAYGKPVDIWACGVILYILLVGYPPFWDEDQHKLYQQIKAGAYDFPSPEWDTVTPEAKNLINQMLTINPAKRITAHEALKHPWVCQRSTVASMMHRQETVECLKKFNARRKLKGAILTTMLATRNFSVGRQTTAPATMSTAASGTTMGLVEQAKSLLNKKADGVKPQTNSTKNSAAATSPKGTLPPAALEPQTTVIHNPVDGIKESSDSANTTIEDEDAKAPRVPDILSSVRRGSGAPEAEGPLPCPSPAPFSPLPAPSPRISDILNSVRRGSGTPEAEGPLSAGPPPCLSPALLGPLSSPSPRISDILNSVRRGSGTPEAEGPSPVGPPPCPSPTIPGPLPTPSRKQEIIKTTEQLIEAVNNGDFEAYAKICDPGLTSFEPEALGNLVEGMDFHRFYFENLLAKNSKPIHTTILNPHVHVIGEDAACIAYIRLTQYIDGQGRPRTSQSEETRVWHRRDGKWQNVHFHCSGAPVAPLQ

[2] = target: ATP synthase F(1) complex subunit alpha, mitochondrial (Homo sapiens) (UniProt P25705); experiment: Binding affinity to ATP5A1 in human Jurkat cells at 150 uM followed by UV irradiation for 30 mins with Wood's glass filtered medium pressure mercury arc light after cell lysis measured after denaturing wash by SDS-PAGE based pull down assay
Sequence of ATP synthase F(1) complex subunit alpha, mitochondrial (Homo sapiens) (P25705 whole entry, one chain of several): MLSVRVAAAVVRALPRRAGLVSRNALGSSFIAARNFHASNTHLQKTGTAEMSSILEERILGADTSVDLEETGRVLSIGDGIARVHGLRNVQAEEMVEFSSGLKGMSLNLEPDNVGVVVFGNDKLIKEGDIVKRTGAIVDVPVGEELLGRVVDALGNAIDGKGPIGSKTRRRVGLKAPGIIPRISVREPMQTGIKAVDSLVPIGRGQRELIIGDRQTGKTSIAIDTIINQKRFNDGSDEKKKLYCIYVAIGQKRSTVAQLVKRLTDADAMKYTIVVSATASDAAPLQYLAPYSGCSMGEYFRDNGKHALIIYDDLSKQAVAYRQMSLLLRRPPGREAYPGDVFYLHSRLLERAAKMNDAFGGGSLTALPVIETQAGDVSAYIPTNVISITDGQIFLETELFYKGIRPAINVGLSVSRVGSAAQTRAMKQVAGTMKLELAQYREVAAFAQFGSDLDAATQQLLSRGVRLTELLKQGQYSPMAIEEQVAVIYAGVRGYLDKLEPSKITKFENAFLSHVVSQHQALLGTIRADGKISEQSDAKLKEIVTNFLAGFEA
In short: (§1)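 Jurkat cells were grown in RPMI with 10% FBS (about 15×10^6 cells) and treated 2 h with 150 μM BioQ in 3% aqueous DMSO. They were heat-shocked at 43 °C for 30 min, recovered 1 h at 37 °C, and UV-irradiated (320–400 nm, peak 365 nm, 30 min, 4 °C) before or after sonication lysis. Streptavidin-agarose capture ran 1 h. Beads were washed ≥3× with lysis buffer or 2% SDS Tris pH 7.4, boiled, run on 12% SDS-PAGE and silver-stained.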

[3] = target: T1, Splicing factor 3B subunit 3 (Homo sapiens) (UniProt Q15393); experiment: Binding affinity to SF3B3 in human Jurkat cells at 150 uM followed by UV irradiation for 30 mins with Wood's glass filtered medium pressure mercury arc light after cell lysis measured after denaturing wash by SDS-PAGE based pull down assay; in short: as §1
T1 sequence (whole entry): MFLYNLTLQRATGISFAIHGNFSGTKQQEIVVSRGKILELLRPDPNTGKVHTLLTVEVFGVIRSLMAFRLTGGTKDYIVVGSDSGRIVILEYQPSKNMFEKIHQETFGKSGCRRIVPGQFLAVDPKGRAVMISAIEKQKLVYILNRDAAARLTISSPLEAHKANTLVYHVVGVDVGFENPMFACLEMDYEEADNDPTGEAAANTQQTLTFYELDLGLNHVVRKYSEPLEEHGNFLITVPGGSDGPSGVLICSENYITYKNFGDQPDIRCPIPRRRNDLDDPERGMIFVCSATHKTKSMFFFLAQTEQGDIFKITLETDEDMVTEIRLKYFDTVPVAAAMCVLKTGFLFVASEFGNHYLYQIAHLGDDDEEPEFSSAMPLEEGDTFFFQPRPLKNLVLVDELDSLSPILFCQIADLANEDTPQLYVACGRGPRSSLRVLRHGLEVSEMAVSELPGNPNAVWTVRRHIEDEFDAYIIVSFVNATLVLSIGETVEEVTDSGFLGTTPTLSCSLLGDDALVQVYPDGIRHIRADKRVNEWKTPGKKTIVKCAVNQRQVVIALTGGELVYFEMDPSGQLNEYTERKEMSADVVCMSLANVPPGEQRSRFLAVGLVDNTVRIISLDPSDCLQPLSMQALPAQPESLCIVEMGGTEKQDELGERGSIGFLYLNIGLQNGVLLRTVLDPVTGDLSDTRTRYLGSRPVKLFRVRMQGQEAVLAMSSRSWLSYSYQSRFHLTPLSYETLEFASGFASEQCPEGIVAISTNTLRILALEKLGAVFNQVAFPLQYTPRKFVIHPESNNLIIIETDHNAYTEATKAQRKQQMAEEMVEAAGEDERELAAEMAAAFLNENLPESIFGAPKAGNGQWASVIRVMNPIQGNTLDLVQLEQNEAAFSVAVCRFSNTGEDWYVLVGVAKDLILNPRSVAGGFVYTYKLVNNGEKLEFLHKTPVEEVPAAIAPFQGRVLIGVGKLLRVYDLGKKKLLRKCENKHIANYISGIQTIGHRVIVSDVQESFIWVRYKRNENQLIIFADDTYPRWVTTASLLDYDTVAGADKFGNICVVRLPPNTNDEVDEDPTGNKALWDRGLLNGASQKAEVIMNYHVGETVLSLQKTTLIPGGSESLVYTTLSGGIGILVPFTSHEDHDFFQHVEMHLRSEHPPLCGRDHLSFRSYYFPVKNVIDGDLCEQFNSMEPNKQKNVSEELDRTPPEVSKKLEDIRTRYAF

[4] = target: T2, Ubiquitin-like modifier-activating enzyme 1 (Homo sapiens) (UniProt P22314); experiment: Binding affinity to UBA1 in human Jurkat cells at 150 uM followed by UV irradiation for 30 mins with Wood's glass filtered medium pressure mercury arc light prior to cell lysis measured after denaturing wash by LC-MS/MS based pull down assay
T2 sequence (whole entry): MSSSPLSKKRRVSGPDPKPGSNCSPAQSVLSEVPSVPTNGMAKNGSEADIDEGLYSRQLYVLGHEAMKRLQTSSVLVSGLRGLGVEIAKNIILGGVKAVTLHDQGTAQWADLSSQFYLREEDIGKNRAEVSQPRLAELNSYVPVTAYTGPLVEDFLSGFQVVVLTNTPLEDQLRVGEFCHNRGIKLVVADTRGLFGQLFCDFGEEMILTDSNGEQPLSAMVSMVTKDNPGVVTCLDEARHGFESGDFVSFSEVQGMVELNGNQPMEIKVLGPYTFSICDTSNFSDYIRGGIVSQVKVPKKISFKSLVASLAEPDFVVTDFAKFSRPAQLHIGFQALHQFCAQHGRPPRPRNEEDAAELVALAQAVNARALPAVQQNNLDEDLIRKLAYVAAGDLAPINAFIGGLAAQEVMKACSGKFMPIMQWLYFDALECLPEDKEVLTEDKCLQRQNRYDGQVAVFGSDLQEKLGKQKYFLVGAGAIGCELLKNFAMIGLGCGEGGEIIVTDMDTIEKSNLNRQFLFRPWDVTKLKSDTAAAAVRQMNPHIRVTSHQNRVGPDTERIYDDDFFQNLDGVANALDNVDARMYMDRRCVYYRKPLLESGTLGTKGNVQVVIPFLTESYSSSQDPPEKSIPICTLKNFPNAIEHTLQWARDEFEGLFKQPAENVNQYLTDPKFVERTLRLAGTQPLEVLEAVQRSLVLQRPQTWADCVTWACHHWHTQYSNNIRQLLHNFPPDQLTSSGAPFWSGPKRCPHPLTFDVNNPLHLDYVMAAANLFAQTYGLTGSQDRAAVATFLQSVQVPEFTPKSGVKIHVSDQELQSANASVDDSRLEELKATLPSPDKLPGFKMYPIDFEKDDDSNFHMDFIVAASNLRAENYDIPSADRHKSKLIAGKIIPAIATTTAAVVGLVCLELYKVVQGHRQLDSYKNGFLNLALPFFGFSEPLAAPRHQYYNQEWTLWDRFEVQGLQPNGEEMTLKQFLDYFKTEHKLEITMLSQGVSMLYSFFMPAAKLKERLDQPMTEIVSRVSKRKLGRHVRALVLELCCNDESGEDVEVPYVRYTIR
In short: (§2)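 Silver-stained bands from cells irradiated before lysis were excised, destained, reduced with 10 mM DTT, alkylated with 50 mM iodoacetamide and digested with trypsin overnight. Peptides were extracted in 1% TFA/50% acetonitrile. Nano-C18 LC used a 2–50% acetonitrile gradient with 0.1% formic acid over 50 min at 260 nL/min, followed by MS/MS identification.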

[5] = target: ATP synthase F(1) complex subunit beta, mitochondrial (Homo sapiens) (UniProt P06576); experiment: Binding affinity to ATP5B in human Jurkat cells at 150 uM followed by UV irradiation for 30 mins with Wood's glass filtered medium pressure mercury arc light prior to cell lysis measured after denaturing wash by LC-MS/MS based pull down assay; in short: as §2
Sequence of ATP synthase F(1) complex subunit beta, mitochondrial (Homo sapiens) (P06576 whole entry, one chain of several): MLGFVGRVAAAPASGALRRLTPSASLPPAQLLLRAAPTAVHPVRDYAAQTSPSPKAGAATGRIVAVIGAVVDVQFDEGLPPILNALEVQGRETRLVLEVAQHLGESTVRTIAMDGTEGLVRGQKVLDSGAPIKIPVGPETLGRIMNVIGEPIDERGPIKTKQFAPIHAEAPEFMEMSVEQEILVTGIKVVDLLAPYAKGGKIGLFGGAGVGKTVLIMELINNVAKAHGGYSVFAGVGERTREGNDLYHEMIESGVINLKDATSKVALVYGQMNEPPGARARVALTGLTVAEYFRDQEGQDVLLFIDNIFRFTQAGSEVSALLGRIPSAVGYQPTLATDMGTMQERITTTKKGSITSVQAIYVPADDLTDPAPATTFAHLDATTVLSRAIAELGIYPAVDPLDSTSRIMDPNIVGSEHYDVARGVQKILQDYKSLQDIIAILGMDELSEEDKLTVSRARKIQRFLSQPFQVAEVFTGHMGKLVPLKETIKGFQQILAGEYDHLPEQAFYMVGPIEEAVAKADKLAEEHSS

O=C(CCCC[C@@H]1SC[C@@H]2NC(=O)N[C@@H]21)NCCOCCOCCNC(=O)COc1cc(O)c2c(=O)c(O)c(-c3ccc(O)c(O)c3)oc2c1
IC50 [1]: 25.9 µM
Activity [2]: Active
Activity [3]: Active
Activity [4]: Active
Activity [5]: Active
